ChEMBL document CHEMBL1155299, “Design, syntheses, and evaluation of Taspase1 inhibitors” (Bioorg Med Chem Lett, 2009)
Active and inactive are the calls of the source. The calls are words filed in the database; no cut-off is given here. Peptide text beside a SMILES is read from it.

Key:
[1] = target: T1, Threonine aspartase 1 (Homo sapiens) (UniProt Q9H6P5); assay: Inhibition of recombinant Taspase 1 assessed as accumulation of emitted fluorescence at 100 uM by FRET assay
T1 sequence (whole entry): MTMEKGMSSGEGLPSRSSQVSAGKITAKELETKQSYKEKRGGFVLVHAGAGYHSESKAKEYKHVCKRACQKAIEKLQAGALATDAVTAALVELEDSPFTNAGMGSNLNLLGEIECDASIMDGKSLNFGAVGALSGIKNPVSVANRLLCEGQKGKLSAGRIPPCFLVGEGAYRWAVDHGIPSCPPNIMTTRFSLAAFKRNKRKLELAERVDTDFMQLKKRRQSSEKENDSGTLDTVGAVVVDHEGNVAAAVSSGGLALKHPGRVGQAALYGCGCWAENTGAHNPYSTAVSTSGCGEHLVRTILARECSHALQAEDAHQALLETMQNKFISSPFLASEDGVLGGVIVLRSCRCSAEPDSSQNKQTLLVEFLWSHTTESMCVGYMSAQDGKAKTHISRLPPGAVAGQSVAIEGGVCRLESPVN

[2] = target: T1, Threonine aspartase 1 (Homo sapiens); assay: Inhibition of recombinant Taspase 1 assessed as loss of processing and accumulation of full length p45 fragment by radiographic in vitro cleavage assay added 30 mins before translated p45MLL
How it was run: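 Substrate was a p45MLL fragment (residues 2,500–2,800) with the CS1 site mutated to block cleavage there. It was made by in vitro translation as 35S-labelled protein, exposed to Taspase1, and cleavage was followed by radiography.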

Threonine aspartase 1 = target: T2, Threonine aspartase 1 (Homo sapiens, UniProt Q9H6P5); assay: Inhibition of recombinant Taspase 1 assessed as accumulation of emitted fluorescence by FRET assay
T2 sequence (Q9H6P5 whole entry): T1 sequence (whole entry)

Row | Activity [1] | Activity [2] | IC50 (Threonine aspartase 1) [µM] | SMILES
1 | inactive |  |  | CCCC[C@H](NC(=O)[C@H](CC(C)C)NC(=O)[C@H](CCC(N)=O)NC(=O)[C@H](CO)NC(=O)[C@@H](NC(C)=O)[C@@H](C)CC)C(=O)O (HELM PEPTIDE1{[ac].I.S.Q.L.[Nle]}$$$$V2.0)
2 | inactive |  |  | CC[C@H](C)[C@H](NC(C)=O)C(=O)N[C@@H](CO)C(=O)N[C@@H](CCC(N)=O)C(=O)N[C@@H](CC(C)C)C(=O)NC1CB(O)OC1=O (some centres undefined) (HELM PEPTIDE1{[ac].I.S.Q.L.[O=C1OB(O)CC1N[*:1]]}$$$$V2.0)
3 |  | Active | 63.4 | CC[C@H](C)[C@H](NC(C)=O)C(=O)N[C@@H](CO)C(=O)N[C@@H](CCC(N)=O)C(=O)N[C@@H](CC(C)C)C(=O)N[C@@H](C/C=C/C(C)=O)C(=O)O (HELM PEPTIDE1{[ac].I.S.Q.L.[CC(=O)/C=C/C[C@H](N[*:1])C(=O)O]}$$$$V2.0)
4 |  | Active |  | CC[C@H](C)[C@H](NC(C)=O)C(=O)N[C@@H](CO)C(=O)N[C@@H](CCC(N)=O)C(=O)N[C@@H](CC(C)C)C(=O)N[C@H](/C=C/S(C)(=O)=O)CC(=O)O (HELM PEPTIDE1{[ac].I.S.Q.L.[CS(=O)(=O)/C=C/[C@H](CC(=O)O)N[*:1]]}$$$$V2.0)
5 |  | Active | > 100 | CC[C@H](C)[C@H](NC(C)=O)C(=O)N[C@@H](CO)C(=O)N[C@@H](CCC(N)=O)C(=O)N[C@@H](CC(C)C)C(=O)N[C@@H](C/C=C/S(C)(=O)=O)C(=O)O (HELM PEPTIDE1{[ac].I.S.Q.L.[CS(=O)(=O)/C=C/C[C@H](N[*:1])C(=O)O]}$$$$V2.0)
6 | inactive |  |  | CCCC[C@H](NC(=O)[C@H](CC(C)C)NC(=O)[C@H](CCC(N)=O)NC(C)=O)C(=O)O (HELM PEPTIDE1{[ac].Q.L.[Nle]}$$$$V2.0)

Row | SMILES | Activity [1] | Activity [2] | IC50 (Threonine aspartase 1) [µM]
7 | CC[C@H](C)[C@H](NC(C)=O)C(=O)N[C@@H](CO)C(=O)N[C@@H](CCC(N)=O)C(=O)N[C@@H](CC(C)C)C(=O)N[C@@H](CC(=O)C1(C)CO1)C(=O)O (some centres undefined) (HELM PEPTIDE1{[ac].I.S.Q.L.[CC1(C(=O)C[C@H](N[*:1])C(=O)O)CO1]}$$$$V2.0) |  | Active | 
